Calls of active or inactive are those of the source. No cut-off for these calls is given here.
What was measured:
[1] = target: T1, G-protein coupled receptor 68 (Homo sapiens, UniProt Q15743); assay: Binding affinity to GPR68 expressed in human HEK293T cells assessed as cAMP production in presence of H+ proton by Split-luciferase based luminescence counter analysis; assay type: cell-based; details: filed as positive allosteric modulator
Procedure, shortened: (§1)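 Proton concentration-response of GPR68 (wild type or E160A/K/Q, R189L/M, H269F mutants) in transiently transfected HEK293-T cells. Read-out: GloSensor cAMP, with luciferin loading 90 min at 37°C at pH 8.4. Run with and without increasing modulator concentrations; 20 min at room temperature before luminescence. Proton KA fixed to the proton EC50 without modulator. KB, τA, α, β fitted globally with an operational allosteric model. n=4.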

[2] = target: T1, G-protein coupled receptor 68; assay: Positive allosteric modulator activity at GPR68 expressed in human HEK293T cells assessed as cAMP production in presence of H+ proton by Split-luciferase based luminescence counter analysis (reference value: 26.4 to 43.8 %); assay type: functional, cell-based; procedure, shortened: as §1
[3] = target: T1, G-protein coupled receptor 68; assay: Positive allosteric modulator activity at GPR68 expressed in human HEK293T cells assessed as cAMP production in presence of H+ proton by Split-luciferase based luminescence counter analysis (reference value: 6.53 to 6.72); assay type: functional, cell-based
[4] = target: G-protein coupled receptor 65 (Homo sapiens, UniProt Q8IYL9); assay: Antagonist activity against GPR65 (unknown origin) transfected in human HEK293T cells incubated for 15 mins by luminescence counter analysis; assay type: functional, cell-based; details: filed as antagonist
Procedure, shortened: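 GloSensor split-luciferase cAMP assay. HEK293-T cells transiently co-transfected with GPR65 (wild type or the D153A, R187L, F242A or Y272A mutant) and GloSensor 7A reporter. Cells plated in DMEM with 1% dialyzed FBS for at least 6 h, then loaded with luciferin (4 mM, in drug buffer pH 8.4) for 90 min at 37°C. Compounds added at set pH in HBSS with 10 mM HEPES/10 mM MES, with TAPS for higher pH. Luminescence read after about 20 min at room temperature. Data normalized to buffer basal and fitted to a 4-parameter logistic.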

[5] = target: C-X-C chemokine receptor type 4 (Homo sapiens) (UniProt P61073); assay: Antagonist activity against CXCR4 receptor (unknown origin) transfected in human HEK293T cells at 10 uM incubated for 15 mins in presence of AMD3100 by luminescence counter analysis; assay type: functional, cell-based
Procedure, shortened: (§2)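 HEK293-T cells transiently transfected with CXCR4 and the GloSensor cAMP reporter, plated in DMEM with 1% dialyzed FBS. Test compound at 10 μM in 20 mM HEPES/HBSS, pH 7.4, 15 min at room temperature. Agonist mode: luciferin (4 mM final) plus 200 nM isoproterenol added, 20 min. Antagonist mode: compound 10 min, then reference agonist at EC80 for 10 min, then luciferin/isoproterenol. Luminescence read. CXCL12 (1 or 3 μM) is the agonist control and AMD3100 (10 μM) the antagonist control. n=2.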

[6] = target: C-X-C chemokine receptor type 4 (Homo sapiens) (UniProt P61073); assay: Agonist activity against CXCR4 receptor (unknown origin) transfected in human HEK293T cells at 10 uM incubated for 15 mins in presence of CXCL12 by luminescence counter analysis; assay type: functional, cell-based; procedure, shortened: as §2
[7] = filed as positive allosteric modulator

T1 sequence (Q15743 whole entry): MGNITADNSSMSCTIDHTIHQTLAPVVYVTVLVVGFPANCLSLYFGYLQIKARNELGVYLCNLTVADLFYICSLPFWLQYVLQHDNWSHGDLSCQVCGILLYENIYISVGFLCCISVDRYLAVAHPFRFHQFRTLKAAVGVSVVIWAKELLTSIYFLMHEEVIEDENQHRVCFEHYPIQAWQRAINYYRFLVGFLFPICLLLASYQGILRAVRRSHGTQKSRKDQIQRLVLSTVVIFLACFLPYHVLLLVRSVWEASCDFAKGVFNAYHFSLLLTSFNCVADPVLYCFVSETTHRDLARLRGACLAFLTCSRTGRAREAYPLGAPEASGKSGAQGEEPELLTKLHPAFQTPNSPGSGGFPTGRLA
C-X-C chemokine receptor type 4 (Homo sapiens), sequence (P61073 whole entry): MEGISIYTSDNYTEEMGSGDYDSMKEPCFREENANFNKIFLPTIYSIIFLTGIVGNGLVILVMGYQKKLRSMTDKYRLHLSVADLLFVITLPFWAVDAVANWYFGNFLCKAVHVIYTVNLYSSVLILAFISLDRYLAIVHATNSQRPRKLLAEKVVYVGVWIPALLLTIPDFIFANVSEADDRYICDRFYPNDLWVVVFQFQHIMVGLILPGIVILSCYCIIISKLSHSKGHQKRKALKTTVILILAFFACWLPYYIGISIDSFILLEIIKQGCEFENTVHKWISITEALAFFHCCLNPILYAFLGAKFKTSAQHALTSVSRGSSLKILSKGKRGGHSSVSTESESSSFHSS
G-protein coupled receptor 65, sequence (Q8IYL9 whole entry): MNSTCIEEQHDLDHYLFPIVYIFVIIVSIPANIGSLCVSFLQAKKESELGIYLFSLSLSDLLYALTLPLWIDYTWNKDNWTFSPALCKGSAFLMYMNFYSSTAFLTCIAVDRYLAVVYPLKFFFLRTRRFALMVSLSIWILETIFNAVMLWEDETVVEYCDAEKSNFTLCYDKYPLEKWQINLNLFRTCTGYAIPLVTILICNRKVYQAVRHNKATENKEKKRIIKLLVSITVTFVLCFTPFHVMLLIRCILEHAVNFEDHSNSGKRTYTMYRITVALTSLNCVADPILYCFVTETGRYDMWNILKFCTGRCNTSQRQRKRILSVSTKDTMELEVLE

Row | SMILES | pKb [1] | also measured
1 | CCCCNc1c(C(=O)OCC)c(C)nc2c1cnn2CC | 5.2 | –
2 | Nc1nc(NCc2ccccc2)nc(-c2ccccc2N)n1 | 5.22 | Emax [2, 7]: 50.2%; EC50 [3]: 63.1 nM
3 | Nc1nc(NCc2cccc(F)c2)nc(-c2ccc(F)cc2N)n1 | 3.68 | –
4 | Nc1nc(NCc2cccc(F)c2)nc(-c2ccc(F)c(F)c2CO)n1 | 4.01 | –
5 | COc1cc([C@H]2NC(=O)c3[nH]nc(-c4ccco4)c32)ccc1O | 5.17 | Emax [2, 7]: 46.9%; EC50 [3]: 158 nM
6 | O=C1CCc2cc(-c3csc(NC(=O)c4ccc(-c5ccccc5F)o4)n3)ccc2N1 | – | Activity [4]: Active
7 | Nc1nc(NCc2ccccc2)nc(-c2ccc(F)c(F)c2CO)n1 | 3.84 | –
8 | COc1ccc(-c2nc(N)nc(NCc3ccccc3)n2)c(CO)c1 | 4.43 | –
9 | O=C1N[C@H](c2cccc([N+](=O)[O-])c2)c2c(-c3ccco3)n[nH]c21 | 4.42 | Emax [2, 7]: 60.3%; EC50 [3]: 107 nM
10 | OC1CCC(Nc2nc(-c3ccccc3)nc3[nH]ccc23)CC1 (configuration not stated) | 6.2 | –
11 | O=C1N[C@H](c2ccccc2[N+](=O)[O-])c2c(-c3ccccc3)n[nH]c21 | 5.48 | Emax [2, 7]: 50.8%; EC50 [3]: 186 nM
12 | CC(=O)c1cccc(-c2nc(N)nc(Nc3ccc(C)cc3)n2)c1 | 6.31 | Emax [2, 7]: 67.3%; EC50 [3]: 57.5 nM
13 | Nc1nc(NCc2ccccc2F)nc(-c2cc(F)c(F)cc2N)n1 | 4.93 | –
14 | Cc1ccc(-c2nc(N)nc(NCc3ccccc3)n2)c2cccnc12 | 4.92 | Emax [2]: 31%; EC50 [3]: 95.5 nM
15 | COc1ccc(CNc2nc(N)nc(-c3ccccc3CO)n2)cc1 | 4.35 | –
16 | O=C1CN=C(c2ccccc2F)c2cc(Cl)ccc2N1 | – | Activity [5]: inactive; Activity [6]: inactive
17 | O=C1CN=C(c2ccccc2Cl)c2cc([N+](=O)[O-])ccc2N1 | – | Activity [5]: inactive; Activity [6]: inactive
18 | Nc1nc(NCc2cccc(F)c2)nc(-c2cccc(F)c2N)n1 | 3.88 | –
19 | Nc1nc(NCCCCc2ccccc2)nc(-c2ccccc2CO)n1 | 5.82 | –
20 | Nc1nc(NCc2cccc(F)c2)nc(-c2cc(F)c(F)cc2N)n1 | 4.66 | –
21 | Nc1nc(NCc2ccccc2F)nc(-c2ccc(F)cc2N)n1 | 4.23 | –
22 | O=C1CN=C(c2ccccc2)c2cc(Cl)ccc2N1 | – | Activity [5]: inactive; Activity [6]: inactive
23 | Nc1nc(NCCCc2ccccc2)nc(-c2ccccc2CO)n1 | 5.75 | –
24 | Nc1nc(NCc2ccccc2)nc(-c2ccc(CO)cc2)n1 | 4.93 | –
25 | Nc1nc(-c2ccc(Cl)c(Cl)c2)c(-c2ccncc2)s1 | 7.51 | –
26 | Nc1nc(NCc2cc[nH]n2)nc(-c2ccccc2CO)n1 | 5.17 | –
27 | Nc1nc(NCc2ccccc2F)nc(-c2cccc(F)c2N)n1 | 4.11 | –
28 | Nc1nc(NCCc2ccccc2)nc(-c2ccccc2CO)n1 | 5.43 | –
29 | Nc1nc(NCc2ccccc2)nc(-c2ccc(F)c(F)c2)n1 | 5.69 | Emax [2, 7]: 68.8%; EC50 [3]: 91.2 nM
30 | O=C(Nc1nc(-c2ccc3c(c2)OCCO3)cs1)c1csnn1 | – | Activity [4]: Active
